According to ChEMBL document CHEMBL1250448, “Inhibitor hijacking of Akt activation” (Nat Chem Biol, 2009):
Activity calls are given as the source filed them. No cut-off for these calls is given here.

Columns and labels:
[1] = molecular target: T1, RAC-alpha serine/threonine-protein kinase (Homo sapiens, UniProt P31749); test: Induction of AKT1 Thr308 phosphorylation expressed in IGF1-stimulated HEK293 cells treated 20 mins before IGF1 stimulation by immunoblotting; format: cell-based
How it was run: (§1)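 HEK293 cells (not transfected), serum-starved overnight, then given inhibitor for 20 min before 50 ng/ml IGF-1 for a further 10 min. Cells detached in ice-cold Ca/Mg-free PBS with 0.04% EDTA and lysed in Tris pH 7.5 Triton buffer with protease/phosphatase inhibitors. Lysates cleared at 14000 g, protein equalised by Bradford, and pThr308, pSer473 and GSK3β pSer9 read by immunoblot with ECL.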

HEK-293T [2] = test: Induction of myristoylated AKT3 M229G mutant Thr308 hyperphosphorylation expressed in HEK293T cells at 10 uM after 30 mins by immunoblotting; format: cell-based
[3] = Inhibition of myristoylated AKT3 M229G mutant expressed in HEK293T cells by in vitro immunoprecipitation kinase assay; format: cell-based; conditions: hek-293t
How it was run: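 Myristoylated HA-tagged Akt3 was expressed in HEK293T cells, which were lysed in Tris pH 7.5 buffer containing Triton X, protease and phosphatase inhibitors. Lysates were protein-normalised and immunoprecipitated overnight at 4°C on BSA-blocked anti-HA matrix. Kinase activity of the immunoprecipitate was measured in vitro across inhibitor concentrations to derive IC50.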

HEK-293T [4] = test: Induction of myristoylated AKT2 M225G and kinase dead D289A mutant Thr308 hyperphosphorylation expressed in HEK293T cells at 10 uM after 30 mins by immunoblotting; format: cell-based
HEK-293T [5] = test: Induction myristoylated AKT2 M225G mutant Thr308 hyperphosphorylation expressed in HEK293T cells at 10 uM after 30 mins by immunoblotting; format: cell-based
[6] = test system: RAC-alpha serine/threonine-protein kinase (Homo sapiens), P31749 [M227G]; test: Inhibition of myristoylated AKT1 M227G mutant expressed in HEK293T cells assessed as reduction of GSK3-beta Ser9 phosphorylation after 30 mins by immunoblotting; format: cell-based; conditions: HEK-293T
HEK-293T [7] = test: Induction of myristoylated AKT3 M229G mutant Ser473 hyperphosphorylation expressed in HEK293T cells at 10 uM after 30 mins by immunoblotting; format: cell-based
HEK-293T [8] = test: Induction of nonmyristoylated AKT2 M225G and kinase dead D289A mutant Thr308 hyperphosphorylation expressed in HEK293T cells at 10 uM after 30 mins by immunoblotting; format: cell-based
[9] = test system: RAC-alpha serine/threonine-protein kinase (Homo sapiens), P31749 [M227G]; test: Induction of myristoylated AKT1 M227G mutant Thr308 hyperphosphorylation expressed in HEK293 cells after 30 mins by immunoblotting; conditions: HEK-293
[10] = molecular target: T1, RAC-alpha serine/threonine-protein kinase; test: Inhibition of wild type AKT1 expressed in HEK293 cells assessed as reduction of IGF1-induced GSK3-beta Ser9 phosphorylation treated 20 mins before IGF1 stimulation by immunoblotting; format: cell-based
How it was run: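 Untransfected HEK293 cells carrying endogenous Akt were serum-starved overnight. They were treated with compound for 20 min, then stimulated with 50 ng/ml IGF-1 for 10 min. DMSO stocks were diluted 1:1000. Lysates in Tris pH 7.5/Triton buffer with phosphatase inhibitors were immunoblotted for GSK3β Ser9 and Akt Thr308/Ser473 phosphorylation, read by ECL.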

[11] = test system: RAC-alpha serine/threonine-protein kinase (Homo sapiens), P31749 [M227G]; test: Induction of myristoylated AKT1 M227G mutant Ser473 hyperphosphorylation expressed in HEK293 cells after 30 mins by immunoblotting; conditions: HEK-293
[12] = molecular target: T1, RAC-alpha serine/threonine-protein kinase; test: Induction of AKT1 Ser473 phosphorylation expressed in IGF1-stimulated HEK293 cells treated 20 mins before IGF1 stimulation by immunoblotting; format: cell-based; how it was run: as §1
[13] = molecular target: T1, RAC-alpha serine/threonine-protein kinase; test: Inhibition of myristoylated wild type AKT1 expressed in HEK293T cells by in vitro immunoprecipitation kinase assay; format: cell-based, HEK-293T
How it was run: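 Myristoylated HA-tagged wild-type or analog-sensitive Akt1/2/3 expressed in HEK293T cells, then immunoprecipitated on anti-HA matrix. The immunoprecipitate was used in an in vitro kinase assay with Tris pH 7.5 buffer containing 10 mM MgCl2, β-glycerophosphate, orthovanadate and 2 mM DTT. IC50 determined from inhibitor titration.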

HEK-293T [14] = test: Induction myristoylated AKT2 M225G mutant Ser473 hyperphosphorylation expressed in HEK293T cells at 10 uM after 30 mins by immunoblotting; format: cell-based
[15] = molecular target: RAC-alpha serine/threonine-protein kinase (Homo sapiens, UniProt P31749, M227G); test: Inhibition of myristoylated AKT1 M227G mutant expressed in HEK293T cells by in vitro immunoprecipitation kinase assay; format: cell-based, HEK-293T
How it was run: (§2)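 Myristoylated HA-tagged Akt (wild-type or analog-sensitive isoforms) was transfected by Lipofectamine into HEK293T cells. Cells were lysed in Tris pH 7.5/NaCl/EDTA/EGTA/Triton buffer with protease and phosphatase inhibitors. Akt was immunoprecipitated overnight at 4°C on BSA-blocked anti-HA matrix, and the washed immunoprecipitate was used for the in vitro kinase assay. IC50 was determined from kinase activity.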

[16] = Inhibition of myristoylated AKT2 M225G mutant expressed in HEK293T cells by in vitro immunoprecipitation kinase assay; format: cell-based; conditions: hek-293t; how it was run: as §2

RAC-alpha serine/threonine-protein kinase (Homo sapiens), P31749 [M227G], sequence (P31749 whole entry M227G): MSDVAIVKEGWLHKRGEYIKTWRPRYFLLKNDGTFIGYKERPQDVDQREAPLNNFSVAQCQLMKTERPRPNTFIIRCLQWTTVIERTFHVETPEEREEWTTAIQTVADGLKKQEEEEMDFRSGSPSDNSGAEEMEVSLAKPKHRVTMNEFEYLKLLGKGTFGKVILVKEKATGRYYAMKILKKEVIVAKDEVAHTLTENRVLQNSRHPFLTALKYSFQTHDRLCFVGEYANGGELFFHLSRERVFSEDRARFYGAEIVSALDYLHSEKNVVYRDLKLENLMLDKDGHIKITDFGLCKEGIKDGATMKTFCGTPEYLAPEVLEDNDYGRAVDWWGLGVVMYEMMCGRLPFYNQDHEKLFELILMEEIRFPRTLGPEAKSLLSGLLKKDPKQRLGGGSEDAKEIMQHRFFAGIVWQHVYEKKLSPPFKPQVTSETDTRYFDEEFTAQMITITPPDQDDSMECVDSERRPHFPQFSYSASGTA
T1 sequence (P31749 whole entry): as the sequence (P31749 whole entry M227G) above, with G227M counted along it
RAC-alpha serine/threonine-protein kinase (Homo sapiens, UniProt P31749, M227G), sequence (P31749 whole entry M227G, canonical isoform): as the sequence (P31749 whole entry M227G) above

Activity [1]: inactive
IC50 [3]: 120 nM
inhibition [6]: Active
Activity [9]: Dose-dependent effect
inhibition [10]: inactive
Activity [11]: Dose-dependent effect
Activity [12]: inactive
IC50 [13]: > 10 µM
IC50 [15]: 28 nM
IC50 [16]: 240 nM
Compound: CC(C)(C)n1nc(Cc2cccc(I)c2)c2c(N)ncnc21
Activity (HEK-293T [2]): Active
Activity (HEK-293T [4]): Active
Activity (HEK-293T [5]): Active
Activity (HEK-293T [7]): Active
Activity (HEK-293T [8]): Active
Activity (HEK-293T [14]): Active
